{
  "source": "ChEMBL document CHEMBL4004830",
  "about": "(J Med Chem, 2017)",
  "key": {"[1]": {"target": "Dual specificity tyrosine-phosphorylation-regulated kinase 3 (Homo sapiens) (UniProt O43781)", "sequence (O43781 whole entry)": "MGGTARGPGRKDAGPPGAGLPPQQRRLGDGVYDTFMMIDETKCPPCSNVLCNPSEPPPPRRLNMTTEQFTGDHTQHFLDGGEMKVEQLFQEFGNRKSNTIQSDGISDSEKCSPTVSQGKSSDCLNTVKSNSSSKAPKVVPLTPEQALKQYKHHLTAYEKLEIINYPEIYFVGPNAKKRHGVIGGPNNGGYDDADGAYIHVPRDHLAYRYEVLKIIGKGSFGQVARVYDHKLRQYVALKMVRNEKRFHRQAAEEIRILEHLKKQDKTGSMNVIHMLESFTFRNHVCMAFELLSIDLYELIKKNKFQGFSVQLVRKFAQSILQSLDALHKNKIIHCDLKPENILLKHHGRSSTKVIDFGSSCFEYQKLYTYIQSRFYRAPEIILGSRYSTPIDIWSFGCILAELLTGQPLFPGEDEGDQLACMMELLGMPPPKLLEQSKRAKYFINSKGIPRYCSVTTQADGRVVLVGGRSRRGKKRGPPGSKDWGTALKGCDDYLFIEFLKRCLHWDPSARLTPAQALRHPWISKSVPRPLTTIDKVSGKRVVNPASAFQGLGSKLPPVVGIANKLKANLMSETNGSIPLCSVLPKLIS", "assay": "Inhibition of DYRK3 (unknown origin) at 1 uM in presence of [gamma-33P]-ATP […]", "summary_of_the_method": "(§1)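 Broad kinome panel of 369 kinases screened at 1 µM test concentration.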"}, "CDK2/Cyclin A2": {"target": "CDK2/Cyclin A2 (Homo sapiens, UniProt P24941)", "assay": "Inhibition of CDK2/cyclin A (unknown origin) in presence of [gamma-33P]-ATP […]", "format": "protein-complex assay", "details": "read-out: Ki(app)"}, "[2]": {"assay": "Volume of distribution at steady state in albino Wistar rat at 5 mg/kg, iv up to 24 hrs by LC-MS/MS analysis", "format": "ADME, organism-based", "details": "in vivo, read-out: Vdss", "summary_of_the_method": "(§2)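 Single-dose pharmacokinetics in male animals: albino Wistar rats given 5 mg/kg IV or 20 mg/kg PO, and BALB/c mice given 2 mg/kg IV or 10 mg/kg PO.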"}, "[3]": {"assay": "Cmax in BALB/c mouse at 2 mg/kg, iv up to 24 hrs by LC-MS/MS analysis", "format": "ADME, organism-based", "parameters": "dose 2 mg/kg, route intravenous", "details": "in vivo"}, "Cytochrome P450 2C19": {"target": "Cytochrome P450 2C19 (Homo sapiens, UniProt P33261)", "sequence (P33261 whole entry, canonical isoform)": "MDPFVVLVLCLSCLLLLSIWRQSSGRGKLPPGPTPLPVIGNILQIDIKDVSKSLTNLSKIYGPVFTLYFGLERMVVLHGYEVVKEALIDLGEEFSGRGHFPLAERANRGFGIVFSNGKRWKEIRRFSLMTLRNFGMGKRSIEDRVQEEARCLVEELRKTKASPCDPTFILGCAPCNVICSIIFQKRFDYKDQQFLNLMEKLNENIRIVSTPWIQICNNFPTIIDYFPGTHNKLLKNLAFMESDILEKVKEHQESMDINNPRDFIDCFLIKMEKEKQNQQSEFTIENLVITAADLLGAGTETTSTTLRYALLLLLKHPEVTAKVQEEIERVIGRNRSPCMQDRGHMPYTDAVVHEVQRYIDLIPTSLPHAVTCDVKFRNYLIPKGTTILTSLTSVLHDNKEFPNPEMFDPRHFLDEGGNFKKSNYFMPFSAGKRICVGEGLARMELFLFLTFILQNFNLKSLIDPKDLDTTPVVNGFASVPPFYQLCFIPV", "assay": "Inhibition of CYP2C19 in human liver microsomes using mephenytoin as substrate in presence of NADPH", "format": "ADME", "summary_of_the_method": "(§3)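 Human liver microsomes with NADPH and isoform-specific probe substrate (midazolam CYP3A4, dextromethorphan CYP2D6, ethoxyresorufin CYP1A, tolbutamide CYP2C9, mephenytoin CYP2C19); IC50 reported in µM.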"}, "[4]": {"assay": "Half life in BALB/c mouse at 10 mg/kg administered via oral gavage measured up to 24 hrs by LC-MS/MS analysis", "format": "ADME, organism-based", "details": "in vivo", "summary_of_the_method": "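Single-dose pharmacokinetics in male BALB/c mice, 2 mg/kg IV or 10 mg/kg PO.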"}, "Cytochrome P450 1A2": {"target": "Cytochrome P450 1A2 (Homo sapiens, UniProt P05177)", "sequence (P05177 whole entry)": "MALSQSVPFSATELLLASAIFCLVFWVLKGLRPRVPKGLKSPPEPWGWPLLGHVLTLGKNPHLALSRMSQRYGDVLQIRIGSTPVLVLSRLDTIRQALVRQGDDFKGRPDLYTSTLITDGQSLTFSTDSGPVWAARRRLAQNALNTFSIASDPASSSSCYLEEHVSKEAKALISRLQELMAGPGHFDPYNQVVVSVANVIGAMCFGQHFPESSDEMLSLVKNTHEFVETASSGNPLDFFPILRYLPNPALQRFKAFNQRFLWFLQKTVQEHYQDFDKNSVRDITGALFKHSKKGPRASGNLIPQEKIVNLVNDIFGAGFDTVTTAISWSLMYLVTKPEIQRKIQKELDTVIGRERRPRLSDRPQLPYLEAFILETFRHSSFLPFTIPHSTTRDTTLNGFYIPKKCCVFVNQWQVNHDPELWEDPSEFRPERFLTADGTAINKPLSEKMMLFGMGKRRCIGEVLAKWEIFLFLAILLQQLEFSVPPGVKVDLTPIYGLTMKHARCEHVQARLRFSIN", "assay": "Inhibition of CYP1A2 in human liver microsomes using ethoxyresorufin as substrate in presence of NADPH", "format": "ADME", "summary_of_the_method": "as §3"}, "Cytochrome P450 2C9": {"target": "Cytochrome P450 2C9 (Homo sapiens, UniProt P11712)", "sequence (P11712 whole entry)": "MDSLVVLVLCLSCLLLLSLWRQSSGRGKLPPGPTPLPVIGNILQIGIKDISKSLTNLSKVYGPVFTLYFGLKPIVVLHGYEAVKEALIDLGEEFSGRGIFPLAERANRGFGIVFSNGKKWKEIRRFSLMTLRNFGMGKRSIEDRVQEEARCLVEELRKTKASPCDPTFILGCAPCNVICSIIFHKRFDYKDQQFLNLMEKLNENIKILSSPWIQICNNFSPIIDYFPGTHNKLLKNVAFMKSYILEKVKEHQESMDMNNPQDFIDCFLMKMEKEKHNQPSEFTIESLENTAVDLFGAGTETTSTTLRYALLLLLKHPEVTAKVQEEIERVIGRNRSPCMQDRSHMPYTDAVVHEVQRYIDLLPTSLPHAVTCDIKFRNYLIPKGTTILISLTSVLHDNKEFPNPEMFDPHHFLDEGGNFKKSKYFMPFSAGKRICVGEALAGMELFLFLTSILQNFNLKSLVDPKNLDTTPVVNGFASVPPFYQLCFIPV", "assay": "Inhibition of CYP2C9 in human liver microsomes using tolbutamide as substrate in presence of NADPH", "format": "ADME", "summary_of_the_method": "as §3"}, "[5]": {"assay": "Clearance in albino Wistar rat at 5 mg/kg, iv up to 24 hrs by LC-MS/MS analysis", "format": "ADME, organism-based", "details": "in vivo"}, "[6]": {"target": "Cyclin-dependent kinase 7/ cyclin H (Homo sapiens) (UniProt P51946+P50613)", "assay": "Inhibition of CDK7/cyclin H (unknown origin) in presence of [gamma-33P]-ATP […]", "format": "protein-complex assay"}, "[7]": {"assay": "Tmax in BALB/c mouse at 10 mg/kg administered via oral gavage measured up to 24 hrs by LC-MS/MS analysis", "format": "ADME, organism-based", "details": "in vivo", "summary_of_the_method": "as §2"}, "[8]": {"assay": "Octanol/aqueous buffer partition co-efficient, log D of the compound at pH 7.4 by shake-flask method", "format": "physicochemical"}, "[9]": {"target": "Cyclin-dependent kinase 4/6 (Homo sapiens) (UniProt P11802+Q00534)", "sequence (P11802 whole entry, looked up)": "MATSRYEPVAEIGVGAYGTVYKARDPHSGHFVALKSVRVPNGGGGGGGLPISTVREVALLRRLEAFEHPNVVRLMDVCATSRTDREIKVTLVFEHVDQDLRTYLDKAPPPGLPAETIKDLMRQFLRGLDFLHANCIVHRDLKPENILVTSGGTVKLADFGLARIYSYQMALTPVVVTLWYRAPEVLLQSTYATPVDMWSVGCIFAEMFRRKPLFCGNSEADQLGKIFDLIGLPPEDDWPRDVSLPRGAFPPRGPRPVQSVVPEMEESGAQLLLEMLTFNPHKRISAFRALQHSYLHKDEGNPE", "sequence (Q00534 whole entry, looked up)": "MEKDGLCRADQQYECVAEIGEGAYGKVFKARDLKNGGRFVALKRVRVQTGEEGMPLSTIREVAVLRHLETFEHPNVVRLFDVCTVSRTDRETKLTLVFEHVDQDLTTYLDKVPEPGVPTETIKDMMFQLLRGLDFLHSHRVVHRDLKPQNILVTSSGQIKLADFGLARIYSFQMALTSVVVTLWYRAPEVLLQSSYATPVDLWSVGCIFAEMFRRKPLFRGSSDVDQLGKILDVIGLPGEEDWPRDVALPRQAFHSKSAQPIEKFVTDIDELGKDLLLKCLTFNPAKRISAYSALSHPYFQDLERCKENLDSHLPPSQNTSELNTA", "assay": "Inhibition of CDK4/6 in human MV4-11 cells assessed as reduction in Rb phosphorylation at Ser780 after 12 to 24 hrs by Western blot analysis", "format": "cell-based", "summary_of_the_method": "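MV4-11 cells treated 12 or 24 h across a dose series; Rb phospho-Ser780 detected by Western blot with β-actin as loading control; two independent experiments.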"}, "Cytochrome P450 2D6": {"target": "Cytochrome P450 2D6 (Homo sapiens, UniProt P10635)", "sequence (P10635 whole entry)": "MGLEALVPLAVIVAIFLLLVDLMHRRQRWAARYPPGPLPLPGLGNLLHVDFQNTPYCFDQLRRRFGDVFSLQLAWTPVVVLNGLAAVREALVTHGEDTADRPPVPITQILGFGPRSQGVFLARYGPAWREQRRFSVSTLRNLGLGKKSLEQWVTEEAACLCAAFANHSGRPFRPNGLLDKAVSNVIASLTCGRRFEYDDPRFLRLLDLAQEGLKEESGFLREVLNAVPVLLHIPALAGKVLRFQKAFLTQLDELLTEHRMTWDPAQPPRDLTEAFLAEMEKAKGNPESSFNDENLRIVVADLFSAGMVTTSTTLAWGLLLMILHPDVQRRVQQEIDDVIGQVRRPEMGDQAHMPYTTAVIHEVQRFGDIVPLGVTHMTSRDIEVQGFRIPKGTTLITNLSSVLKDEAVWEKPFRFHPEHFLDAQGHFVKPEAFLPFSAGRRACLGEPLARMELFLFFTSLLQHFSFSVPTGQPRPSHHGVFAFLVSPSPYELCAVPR", "assay": "Inhibition of CYP2D6 in human liver microsomes using dextromethorphan as substrate in presence of NADPH", "format": "ADME", "summary_of_the_method": "as §3"}, "[10]": {"target": "LIM domain kinase 1 (Homo sapiens) (UniProt P53667)", "sequence (P53667 whole entry, looked up, the tested form may be a part)": "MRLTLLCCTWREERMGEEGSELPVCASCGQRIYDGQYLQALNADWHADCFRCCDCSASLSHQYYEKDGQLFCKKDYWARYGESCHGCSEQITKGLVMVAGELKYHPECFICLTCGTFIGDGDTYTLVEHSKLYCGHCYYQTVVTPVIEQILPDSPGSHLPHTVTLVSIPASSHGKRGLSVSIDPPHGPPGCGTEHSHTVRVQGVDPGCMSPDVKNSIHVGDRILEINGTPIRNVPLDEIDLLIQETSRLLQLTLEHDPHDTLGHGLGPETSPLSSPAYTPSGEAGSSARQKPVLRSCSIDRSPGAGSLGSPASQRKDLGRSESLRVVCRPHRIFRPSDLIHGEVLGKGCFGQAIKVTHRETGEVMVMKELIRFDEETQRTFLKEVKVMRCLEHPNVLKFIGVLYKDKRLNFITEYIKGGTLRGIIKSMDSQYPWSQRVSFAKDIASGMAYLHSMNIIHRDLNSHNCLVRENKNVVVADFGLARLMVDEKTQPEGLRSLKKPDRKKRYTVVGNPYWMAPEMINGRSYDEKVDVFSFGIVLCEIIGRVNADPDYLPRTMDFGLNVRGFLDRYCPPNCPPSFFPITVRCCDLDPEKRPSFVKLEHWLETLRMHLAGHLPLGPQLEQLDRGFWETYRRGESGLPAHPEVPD", "assay": "Inhibition of full-length human LIMK1 (1 to 647 amino acid residues) expressed in bacterial expression system at 1 uM in presence of [gamma-33P]-ATP […]", "summary_of_the_method": "as §1"}, "[11]": {"assay": "AUC (0 to t) in albino Wistar rat at 5 mg/kg, iv up to 24 hrs by LC-MS/MS analysis", "format": "ADME, organism-based", "parameters": "dose 5 mg/kg, time < 24 hr, route intravenous", "details": "in vivo"}, "MV4-11 [12]": {"test_system": "MV4-11", "assay": "Antitumor activity against human MV4-11 cells xenografted in nude BALB/c mouse assessed as median survival time at 100 mg/kg, po qd administered for 33 consecutive days and left untreated for another 50 days (reference value: 33 days)", "format": "functional"}, "Mus musculus [13]": {"test_system": "Mus musculus", "assay": "Toxicity in nude BALB/c mouse xenografted with human MV4-11 cells assessed as body weight loss at 100 mg/kg, po qd for 33 consecutive days and left untreated for another 50 days", "format": "organism-based", "details": "in vivo, 1200 h"}, "[14]": {"assay": "Tmax in albino Wistar rat at 20 mg/kg administered via oral gavage measured up to 24 hrs by LC-MS/MS analysis", "format": "ADME, organism-based", "details": "in vivo", "summary_of_the_method": "as §2"}, "MV4-11 [15]": {"test_system": "MV4-11", "assay": "Antitumor activity against human MV4-11 cells xenografted in nude BALB/c mouse assessed as tumor volume at 100 mg/kg, po qd administered for 33 consecutive days measured on day 31", "format": "functional"}, "Mus musculus [16]": {"test_system": "Mus musculus", "assay": "Toxicity in nude BALB/c mouse assessed as body weight loss at 20 to 100 mg/kg, po qd measured up to 14 days post dose", "format": "organism-based", "details": "in vivo, 336 h"}, "[17]": {"assay": "Volume of distribution at steady state in BALB/c mouse at 2 mg/kg, iv up to 24 hrs by LC-MS/MS analysis", "format": "ADME, organism-based", "details": "in vivo, read-out: Vdss", "summary_of_the_method": "as §2"}, "MV4-11 [18]": {"test_system": "MV4-11", "assay": "Antitumor activity against human MV4-11 cells xenografted in nude BALB/c mouse assessed as tumor growth inhibition at 100 mg/kg, po qd administered for 33 consecutive days measured post last dose", "format": "functional", "details": "MV4-11, po, read-out: TGI"}, "[19]": {"assay": "Oral bioavailability in BALB/c mouse at 10 mg/kg measured up to 24 hrs by LC-MS/MS analysis", "format": "ADME, organism-based", "details": "in vivo", "summary_of_the_method": "as §2"}, "[20]": {"assay": "Efflux ratio of apparent permeability co-efficient from basolateral to apical side over apical to basolateral side in human Caco2 cells", "format": "ADME, cell-based", "details": "Caco-2", "summary_of_the_method": "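Caco-2 monolayer assay measuring the apparent permeability coefficient (P_app, 10^-6 cm/s) in the A→B and B→A directions. Efflux ratio is the mean P_app B-A divided by the mean P_app A-B.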"}, "[21]": {"assay": "Dissociation constant, pKa of the compound by pH-metric titration method", "format": "physicochemical"}, "MV4-11 [22]": {"test_system": "MV4-11", "assay": "Cell cycle arrest in human MV4-11 cells assessed as accumulation at S phase at 0.20 uM after 24 hrs by propidium iodide staining based flow cytometry (reference value: 19.07%)", "format": "functional"}, "MV4-11 [23]": {"test_system": "MV4-11", "assay": "Cell cycle arrest in human MV4-11 cells assessed as accumulation at sub-G1 phase at 0.40 uM after 24 hrs by propidium iodide staining based flow cytometry (reference value: 1.99%)", "format": "functional"}, "MV4-11 [24]": {"test_system": "MV4-11", "assay": "Cell cycle arrest in human MV4-11 cells assessed as accumulation at G2/M phase at 0.20 uM after 24 hrs by propidium iodide staining based flow cytometry (reference value: 17.94%)", "format": "functional"}, "MV4-11 [25]": {"test_system": "MV4-11", "assay": "Cell cycle arrest in human MV4-11 cells assessed as accumulation at S phase at 0.04 uM after 24 hrs by propidium iodide staining based flow cytometry (reference value: 19.07%)", "format": "functional"}, "MV4-11 [26]": {"test_system": "MV4-11", "assay": "Cell cycle arrest in human MV4-11 cells assessed as accumulation at G1 phase at 0.40 uM after 24 hrs by propidium iodide staining based flow cytometry (reference value: 61.01%)", "format": "functional"}, "MV4-11 [27]": {"test_system": "MV4-11", "assay": "Cell cycle arrest in human MV4-11 cells assessed as accumulation at G2/M phase at 0.40 uM after 24 hrs by propidium iodide staining based flow cytometry (reference value: 17.94%)", "format": "functional"}},
  "note": "Active and inactive are the calls of the source. The calls are words filed in the database; no cut-off is given here.",
  "data": [
    {"smiles": "Cc1nc(NC2CCCC2)sc1-c1ccnc(Nc2ccc(N3CCOCC3)cn2)n1", "values": [
      {"measurement": "inhibition", "setting": "[1]", "result": "Active"},
      {"measurement": "Ki", "setting": "CDK2/Cyclin A2", "result": 4.68, "unit": "µM"},
      {"measurement": "Vd", "setting": "[2]", "result": 1.5, "unit": "L/kg"},
      {"measurement": "Cmax", "setting": "[3]", "result": 2300, "unit": "nM"},
      {"measurement": "IC50", "setting": "Cytochrome P450 2C19", "result": "> 25", "unit": "µM"},
      {"measurement": "half-life", "setting": "[4]", "result": 5, "unit": "h"},
      {"measurement": "IC50", "setting": "Cytochrome P450 1A2", "result": "> 25", "unit": "µM"},
      {"measurement": "IC50", "setting": "Cytochrome P450 2C9", "result": "> 25", "unit": "µM"},
      {"measurement": "clearance", "setting": "[5]", "result": 11.8, "unit": "mL/min/kg"},
      {"measurement": "Ki(app)", "setting": "[6]", "result": "inactive"},
      {"measurement": "Tmax", "setting": "[7]", "result": 2, "unit": "h"},
      {"measurement": "logD", "setting": "[8]", "result": 4.4},
      {"measurement": "inhibition", "setting": "[9]", "result": "Dose-dependent effect"},
      {"measurement": "IC50", "setting": "Cytochrome P450 2D6", "result": "> 25", "unit": "µM"},
      {"measurement": "inhibition", "setting": "[10]", "result": "Active"},
      {"measurement": "AUC(0-t) at 24 h", "setting": "[11]", "result": 15.9, "unit": "µM·h"},
      {"measurement": "MST", "setting": "MV4-11 [12]", "result": 55, "unit": "days"},
      {"measurement": "Activity", "setting": "Mus musculus [13]", "result": "Non-Toxic"},
      {"measurement": "Tmax", "setting": "[14]", "result": 3.7, "unit": "h"},
      {"measurement": "T/C", "setting": "MV4-11 [15]", "result": 30, "unit": "%"},
      {"measurement": "Activity", "setting": "Mus musculus [16]", "result": "Non-Toxic"},
      {"measurement": "Vd", "setting": "[17]", "result": 5.6, "unit": "L/kg"},
      {"measurement": "inhibition in vivo at 100 mg/kg", "setting": "MV4-11 [18]", "result": 76, "unit": "%"},
      {"measurement": "bioavailability", "setting": "[19]", "result": 100, "unit": "%"},
      {"measurement": "efflux ratio", "setting": "[20]", "result": "0.396 to 4"},
      {"measurement": "pKa", "setting": "[21]", "result": "3.98 to 5.68"}
    ]},
    {"smiles": "CC(=O)c1c(C)c2cnc(Nc3ccc(N4CCNCC4)cn3)nc2n(C2CCCC2)c1=O", "note": "[PALBOCICLIB]", "values": [
      {"measurement": "Activity", "setting": "MV4-11 [22]", "result": 9.33, "unit": "%"},
      {"measurement": "Activity", "setting": "MV4-11 [23]", "result": 2.93, "unit": "%"},
      {"measurement": "Activity", "setting": "MV4-11 [24]", "result": 5.74, "unit": "%"},
      {"measurement": "Activity", "setting": "MV4-11 [25]", "result": 15.52, "unit": "%"},
      {"measurement": "Activity", "setting": "MV4-11 [26]", "result": 85.35, "unit": "%"},
      {"measurement": "Activity", "setting": "MV4-11 [27]", "result": 5.69, "unit": "%"}
    ]}
  ]
}
